ChEMBL document CHEMBL1123989, “Effects of addition of a 2-methyl group to ethyl nipecotates (beta-meperidines) on receptor affinities and opiate agonist/antagonist activities” (J Med Chem, 1988)
Calls of active or inactive are those of the source.

Columns and labels:
[1] = biological target: Kappa-type opioid receptor (Cavia porcellus, UniProt P41144); test: Binding affinity at Opioid receptor kappa 1 in guinea pig brain membrane determined by using [3H]U-69593 as radioligand; assay type: cell membranes
Procedure, shortened: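 Guinea pig brain membranes prepared as for the rat assay (Tris pH 7.7, 1 h 37 °C preincubation). Displacement of [3H]U69,593 over 1 h at 25 °C, then filtered. Nonspecific binding with 1.0 μM unlabeled U69,593. Curves repeated twice at two tracer concentrations. Values by LIGAND analysis.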

Mu-type opioid receptor = Mu-type opioid receptor (Rattus norvegicus, UniProt P33535); test: Binding affinity at Opioid receptor mu 1 in rat brain membrane was determined by using curve-fitting ligands ([3H]DHM, [3H]DADL, [3H]DSLET, [3H]EKC); assay type: cell membranes
Procedure, shortened: (§1)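 Rat brain membranes in Tris pH 7.7, preincubated 1 h at 37 °C to strip endogenous opioids. 12 mg tissue per tube with tritiated ligand plus competitor, 1 h at 25 °C, then filtered. Nonspecific binding defined with 1.0 μM unlabeled form of the tracer. Each curve run twice at two tracer concentrations. Affinities from simultaneous LIGAND curve-fitting.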

Mus musculus [2] = test: Effective dose to show narcotic analgesic activity was evaluated in mouse tail-flick test when administered subcutaneously; assay type: functional; details: sc
Procedure, shortened: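 Male Swiss-Webster mice (21-28 g), pretested twice; heat lamp set for a 2-4 s baseline flick with a 6.5 s cut-off. Three doses, 10 mice/dose, given sc. Latency read at 10-60 min. % of maximum possible increase taken at peak effect. ED50 with 95% CL from a log-dose probit plot (Litchfield–Wilcoxon).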

Mus musculus [3] = test: Antagonistic activity to show narcotic effect induced by subcutaneous administration of 21.08 umol/kg of morphine in mouse tail-flick test; assay type: functional
Procedure, shortened: (§2)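 Male Swiss-Webster mice. Tail-flick latency read at 10, 20, 30, 45 and 60 min. % antagonism = 100 − (% agonism with morphine)/0.80, taken at peak effect. AD50 with 95% CL by Litchfield–Wilcoxon from the log-dose plot.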

[4] = biological target: Delta-type opioid receptor (Rattus norvegicus, UniProt P33533); test: Binding affinity at Opioid receptor delta 1 in rat brain membrane was determined by using curve -fitting LIGAND([3H]DHM, [3H]DADL, [3H]DSLET, [3H]EKC); assay type: cell membranes; procedure, shortened: as §1
Mus musculus [5] = test: Antagonistic activity to show narcotic effect induced by subcutaneous administration of 21.08 umol/Kg of morphine in mouse tail-flick test; NA=No antagonism; assay type: functional, organism-based; procedure, shortened: as §2

Chain of Mu-type opioid receptor (P33535 whole entry): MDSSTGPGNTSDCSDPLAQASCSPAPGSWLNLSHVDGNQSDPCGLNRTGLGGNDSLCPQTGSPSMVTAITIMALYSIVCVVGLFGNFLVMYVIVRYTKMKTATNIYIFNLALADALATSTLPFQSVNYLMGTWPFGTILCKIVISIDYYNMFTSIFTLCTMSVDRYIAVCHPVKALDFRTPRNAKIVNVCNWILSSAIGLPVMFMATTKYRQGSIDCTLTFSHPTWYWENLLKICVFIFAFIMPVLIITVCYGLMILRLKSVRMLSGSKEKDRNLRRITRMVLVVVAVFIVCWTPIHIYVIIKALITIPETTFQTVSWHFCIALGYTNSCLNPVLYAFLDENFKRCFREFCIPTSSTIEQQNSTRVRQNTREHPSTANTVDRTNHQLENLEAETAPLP
Chain of Delta-type opioid receptor (P33533 whole entry): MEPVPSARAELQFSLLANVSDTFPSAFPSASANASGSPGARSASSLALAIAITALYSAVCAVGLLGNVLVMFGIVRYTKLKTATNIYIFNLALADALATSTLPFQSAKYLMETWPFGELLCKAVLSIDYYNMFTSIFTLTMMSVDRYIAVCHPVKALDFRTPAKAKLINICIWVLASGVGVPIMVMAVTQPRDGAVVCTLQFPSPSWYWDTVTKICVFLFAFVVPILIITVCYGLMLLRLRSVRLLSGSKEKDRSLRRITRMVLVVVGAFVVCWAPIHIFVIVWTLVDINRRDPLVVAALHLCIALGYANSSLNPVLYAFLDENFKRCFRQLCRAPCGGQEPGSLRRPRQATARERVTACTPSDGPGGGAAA
Chain of Kappa-type opioid receptor (P41144 whole entry): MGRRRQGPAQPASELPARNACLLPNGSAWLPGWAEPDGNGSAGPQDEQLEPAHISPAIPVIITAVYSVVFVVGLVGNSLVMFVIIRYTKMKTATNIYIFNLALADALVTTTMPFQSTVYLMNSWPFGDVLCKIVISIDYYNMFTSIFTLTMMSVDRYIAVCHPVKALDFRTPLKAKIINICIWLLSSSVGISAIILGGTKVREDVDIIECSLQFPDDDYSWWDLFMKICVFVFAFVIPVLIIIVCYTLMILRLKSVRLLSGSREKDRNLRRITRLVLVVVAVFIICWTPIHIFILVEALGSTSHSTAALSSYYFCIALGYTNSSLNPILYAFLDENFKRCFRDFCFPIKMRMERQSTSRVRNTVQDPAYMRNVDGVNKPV

Structure (SMILES)	Kd [1] [nM]	Kd (Mu-type opioid receptor) [nM]	ED50 (Mus musculus [2]) [µmol/kg]	AD50 (Mus musculus [3]) [µM/kg]	Kd [4] [nM]	AD50 (Mus musculus [5])
CCOC(=O)[C@]1(c2cccc(O)c2)CCCN(CC2CC2)[C@H]1C	830	154	> 452	75	625	
CCOC(=O)[C@]1(c2cccc(O)c2)CCCN(C)[C@H]1C	1900	178	> 510	14	910	
C=CCN1CCC[C@](C(=O)OCC)(c2cccc(O)c2)C1	450	26	> 229	>192	715	
CCOC(=O)[C@]1(c2cccc(O)c2)CCCN(CC2CC2)C1	120	8	68	19	260	
C=CCN1CCC[C@](C(=O)OCC)(c2cccc(O)c2)[C@@H]1C	830	310	> 118	112	770	
CCOC(=O)[C@]1(c2cccc(O)c2)CCCN(CCc2ccccc2)[C@H]1C	2600	380	> 198	>198	170	
CCOC(=O)[C@]1(c2cccc(O)c2)CCCN(C)C1	2200	36	> 290	24	4000	
CCOC(=O)C1(c2ccccc2)CCN(C)CC1 [MEPERIDINE]			25			inactive
C=CCN1CC[C@]23c4c5ccc(O)c4O[C@H]2[C@@H](O)C=C[C@H]3[C@H]1C5 [NALORPHINE]			828	2		
